From ChEMBL document CHEMBL1153409, “The identification of novel PLC-gamma inhibitors using virtual high throughput screening” (Bioorg Med Chem, 2009)
Active and inactive are the calls of the source. The calls are words filed in the database; no cut-off is given here.

Assays:
[1] = biological target: T1, 1-phosphatidylinositol 4,5-bisphosphate phosphodiesterase gamma-2 (Homo sapiens) (UniProt P16885); test: Inhibition of recombinant phospholipase C gamma2 expressed in baculovirus infected Sf9 cells at 50 uM using [3H]PIP2 by flashplate biochemical assay
T1 sequence (whole entry): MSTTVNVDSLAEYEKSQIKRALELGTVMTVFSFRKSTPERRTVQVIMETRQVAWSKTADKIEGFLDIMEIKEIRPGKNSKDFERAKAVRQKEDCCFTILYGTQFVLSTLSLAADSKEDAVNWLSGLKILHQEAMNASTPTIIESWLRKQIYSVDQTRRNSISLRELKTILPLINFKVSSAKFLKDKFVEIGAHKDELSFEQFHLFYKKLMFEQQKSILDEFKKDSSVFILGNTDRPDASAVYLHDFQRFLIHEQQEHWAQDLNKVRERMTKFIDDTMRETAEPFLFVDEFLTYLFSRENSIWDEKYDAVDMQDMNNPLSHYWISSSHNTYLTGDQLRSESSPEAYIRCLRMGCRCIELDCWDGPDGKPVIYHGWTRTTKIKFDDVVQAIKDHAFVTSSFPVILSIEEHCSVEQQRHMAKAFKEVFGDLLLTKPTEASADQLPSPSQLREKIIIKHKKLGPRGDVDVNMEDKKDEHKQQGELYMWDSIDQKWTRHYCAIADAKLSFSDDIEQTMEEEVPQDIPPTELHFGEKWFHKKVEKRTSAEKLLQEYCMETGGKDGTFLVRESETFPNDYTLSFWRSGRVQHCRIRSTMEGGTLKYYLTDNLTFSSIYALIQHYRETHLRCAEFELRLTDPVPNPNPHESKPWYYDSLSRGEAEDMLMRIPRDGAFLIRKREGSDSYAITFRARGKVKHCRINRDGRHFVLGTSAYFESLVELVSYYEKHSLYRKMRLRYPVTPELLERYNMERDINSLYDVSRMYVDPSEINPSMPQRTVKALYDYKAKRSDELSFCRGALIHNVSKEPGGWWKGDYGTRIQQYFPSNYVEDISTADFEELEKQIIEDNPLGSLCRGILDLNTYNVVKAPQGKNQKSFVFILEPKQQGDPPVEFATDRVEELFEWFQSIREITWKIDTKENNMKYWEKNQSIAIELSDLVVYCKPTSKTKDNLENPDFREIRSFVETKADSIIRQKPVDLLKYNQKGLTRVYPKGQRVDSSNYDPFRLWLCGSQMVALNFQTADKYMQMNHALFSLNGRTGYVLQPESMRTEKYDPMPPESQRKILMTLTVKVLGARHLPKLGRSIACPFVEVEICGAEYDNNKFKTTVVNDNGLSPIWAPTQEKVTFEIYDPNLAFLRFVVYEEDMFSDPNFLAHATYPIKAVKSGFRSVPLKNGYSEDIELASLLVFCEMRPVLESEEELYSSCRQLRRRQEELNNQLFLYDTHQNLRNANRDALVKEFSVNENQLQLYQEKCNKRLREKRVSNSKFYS
Outline: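 3H-PIP2 Flashplate assay with His-tagged full-length PLC-γ2 from infected Sf-9 cells. Substrate-coated wells (0.1 µCi/well) incubated with enzyme and compound in Tris/NaCl/CaCl2/EGTA/spermine/deoxycholate buffer, pH 7.4, 5% DMSO, room temperature, typically 30 min. Percent inhibition at 50 µM from two measurements, based on CPM versus control wells.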

[2] = biological target: T1, 1-phosphatidylinositol 4,5-bisphosphate phosphodiesterase gamma-2 (Homo sapiens); test: Inhibition of phospholipase C gamma2 in human A431 cells assessed as reduction of calcium release after 45 mins by FLIPR assay; format: cell-based; settings: A-431
Outline: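 A431 squamous carcinoma cells seeded at 4 × 10^5 per well and kept overnight at 37 °C, 5% CO2. Medium replaced with doubling dilutions of compound in HBSS starting at 100 µM. Calcium 3 dye added with probenecid (2.5 mM final), 45 min at 37 °C, then calcium release read by FLIPR at 37 °C.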

[3] = biological target: T2, 1-phosphatidylinositol 4,5-bisphosphate phosphodiesterase gamma-2 (Homo sapiens, UniProt P16885); test: Inhibition of recombinant phospholipase C gamma2 expressed in baculovirus infected Sf9 cells using [3H]PIP2 by flashplate biochemical assay
T2 sequence (P16885 whole entry): T1 sequence (whole entry)
Outline: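 Full-length His-tagged PLC-γ2 from baculovirus-infected Sf-9 cells, purified by Talon IMAC. Plates coated 24 h at room temperature with 3H-PIP2 (0.1 µCi/well); enzyme plus inhibitor in 50 mM Tris-HCl, 200 mM NaCl, 100 µM CaCl2, 100 µM EGTA, 100 µM spermine, 0.5 mM deoxycholate, pH 7.4, 5% v/v DMSO final. Scintillation signal loss read at room temperature, typically 30 min; CPM compared with control wells.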

[4] = biological target: T1, 1-phosphatidylinositol 4,5-bisphosphate phosphodiesterase gamma-2 (Homo sapiens); test: Inhibition of phospholipase C gamma2 in human A431 cells assessed as reduction of calcium release at 50 uM after 45 mins by FLIPR assay; format: cell-based; settings: A-431
Outline: (§1)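 A431 cells seeded overnight at 4 × 10^5 per well, then given compound in HBSS. Calcium 3 dye with 2.5 mM probenecid, 45 min at 37 °C, FLIPR read at 37 °C. Scoring was semi-quantitative: any decrease in calcium release at 50 µM scored +, at 25 µM ++.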

[5] = biological target: T1, 1-phosphatidylinositol 4,5-bisphosphate phosphodiesterase gamma-2 (Homo sapiens); test: Inhibition of phospholipase C gamma2 in human A431 cells assessed as reduction of calcium release at 25 uM after 45 mins by FLIPR assay; format: cell-based; settings: A-431; outline: as §1

Q: Which inhibition [1] does the source give for `O=c1/c(=C/c2ccncc2)sc2n1CN(c1ccc(Cl)cc1)CN=2` here?
A: 100%

Q: What about the GC50 [2] of the same compound?
A: 15 µM

Q: `Clc1cccc(-c2nc(-c3ccc(-c4ccon4)s3)no2)c1` was tested. Which GC50 [2] did it give?
A: inactive

Q: And the IC50 [3]?
A: 1 µM

Q: Which results are given for `O=C(NC(=O)c1ccccc1Cl)Nc1ccc2c(c1)S(=O)(=O)C=C2`?
A: GC50 [2]: inactive; IC50 [3]: 9.5 µM

Q: What does the source list for `Cc1ccc(NC(=O)c2sc3nc4c(cc3c2N)C(=O)CCC4)cc1Cl`?
A: inhibition [1]: 100%; GC50 [2]: inactive

Q: What does the source list for `Nc1c(C(=O)Nc2cccc(F)c2)sc2nc(-c3ccc(F)cc3)ccc12`?
A: inhibition [1]: 100%; Decrease in calcium release (active/inactive call) [4]: Active

Q: `CC(=O)c1ccc(Nc2nnc(-c3ccncc3)s2)cc1` was tested. Which inhibition [1] did it give?
A: 100%

Q: What about the “Calcium release inhibition activity at 25 uM” value [5] of the same compound?
A: Active

Q: What does the source list for `Cc1ccc2c(c1)N/C(=C\C(=O)c1ccc(Cl)cc1)C(=O)O2`?
A: inhibition [1]: 100%; GC50 [2]: 22 µM

Q: Which results are given for `Cc1ccc(/C=C2\C(=O)NC(=O)N(c3ccc(Cl)cc3)C2=O)s1`?
A: inhibition [1]: 6%; GC50 [2]: 5 µM

Q: Which inhibition [1] does the source give for `O=C(Nc1ccc(S(=O)(=O)Nc2nccs2)cc1)c1cccs1` here?
A: 82%

Q: What about the GC50 [2] of the same compound?
A: inactive

Q: How did the inhibition [1] turn out when `O=C(Nc1ccc2oc(=O)ccc2c1)c1ccc(-c2cccc(Cl)c2)o1` was run?
A: 100%

Q: What about the “Calcium release inhibition activity at 25 uM” value [5] of the same compound?
A: Active

Q: Which results are given for `O=C(Nc1ccccc1)Nc1nnc(-c2cccs2)s1`?
A: inhibition [1]: 100%; GC50 [2]: inactive

Q: How did the inhibition [1] turn out when `O=c1/c(=C/c2ccccc2[N+](=O)[O-])sc2nc(-c3ccc(F)cc3)nn12` was run?
A: 100%

Q: What about the GC50 [2] of the same compound?
A: 15 µM

Q: Which results are given for `O=C1C2Nc3ccc(Br)cc3C2N=CN1CCC1=CCCCC1` (centres undefined)?
A: inhibition [1]: 100%; GC50 [2]: inactive

Q: Which results are given for `O=S(=O)(Oc1ccc(-c2cnc3ccccc3n2)cc1)c1ccccc1`?
A: inhibition [1]: 100%; Calcium release inhibition activity at 25 uM [5]: Active

Q: `COc1ccc(-c2nnc(NC(=O)c3cccs3)s2)cc1` was tested. Which inhibition [1] did it give?
A: 100%

Q: What about the GC50 [2] of the same compound?
A: inactive

Q: `Cc1ccc(S(=O)(=O)NC2=NC(=O)/C(=C\c3ccccc3)S2)cc1` was tested. Which inhibition [1] did it give?
A: 82%

Q: And the GC50 [2]?
A: 15 µM

Q: What does the source list for `CCCOc1ccc(-c2nnc(NC(=O)c3cccs3)s2)cc1`?
A: inhibition [1]: 67%; GC50 [2]: inactive

Q: How did the inhibition [1] turn out when `Nc1c(C(=O)Nc2cccc(Cl)c2)sc2nc3c(cc12)C(=O)CCC3` was run?
A: 100%

Q: And the GC50 [2]?
A: inactive

Q: What does the source list for `COc1ccc(Cl)cc1C(=O)Nc1nc2ccc([N+](=O)[O-])cc2s1`?
A: inhibition [1]: 100%; Calcium release inhibition activity at 25 uM [5]: Active

Q: What does the source list for `CCCc1nnc(NC(=O)c2cc([N+](=O)[O-])cc([N+](=O)[O-])c2)s1`?
A: inhibition [1]: 100%; GC50 [2]: inactive

Q: For `COc1ccc2c(c1)C1N=CN(CCc3c[nH]c4ccccc34)C(=O)C1N2` (centres undefined), which inhibition [1] is on record?
A: 89%

Q: What about the “Decrease in calcium release (active/inactive call)” value [4] of the same compound?
A: Active

Q: What does the source list for `O=C(Nc1nc2ccccc2c(=O)s1)c1ccc(Cl)cc1`?
A: GC50 [2]: inactive; IC50 [3]: 2 µM

Q: Which “Decrease in calcium release (active/inactive call)” value [4] does the source give for `O=C1OC(c2ccc([N+](=O)[O-])cc2)=N/C1=C/c1cccs1` here?
A: Active

Q: And the IC50 [3]?
A: 12 µM

Q: Which GC50 [2] does the source give for `COc1ccc(S(=O)(=O)n2ccc(-c3ccc4c(c3)CCC(C)(C)O4)n2)cc1` here?
A: 30 µM

Q: What about the IC50 [3] of the same compound?
A: 3 µM

Q: How did the GC50 [2] turn out when `COc1ccc(-c2cc3nnc(-c4ccccc4)nc3s2)cc1` was run?
A: inactive

Q: And the IC50 [3]?
A: 4 µM

Q: For `COc1ccc2[nH]c(C(=O)Nc3nc4ccccc4s3)cc2c1`, which GC50 [2] is on record?
A: inactive

Q: And the IC50 [3]?
A: 5 µM

Q: For `O=C(Nc1ccc(Cl)cc1)c1cc2cccc([N+](=O)[O-])c2[nH]1`, which GC50 [2] is on record?
A: inactive

Q: What about the IC50 [3] of the same compound?
A: 1 µM

Q: Which results are given for `O=C1C2Nc3ccc(Br)cc3C2N=CN1CCc1ccccc1` (centres undefined)?
A: inhibition [1]: 100%; GC50 [2]: inactive

Q: For `O=[N+]([O-])c1cc(-c2nc(-c3ccccn3)no2)cs1`, which GC50 [2] is on record?
A: inactive

Q: What about the IC50 [3] of the same compound?
A: 2 µM

Q: Which inhibition [1] does the source give for `CCOc1ccc2c(c1)C1N=CN(Cc3ccccc3)C(=O)C1N2` (centres undefined) here?
A: 89%

Q: And the GC50 [2]?
A: inactive

Q: What does the source list for `O=C(Nc1cccc(Cl)c1)Nc1nnc(-c2ccc3c(c2)OCO3)s1`?
A: inhibition [1]: 85%; Decrease in calcium release (active/inactive call) [4]: Active

Q: `O=C1C2Nc3ccc(Br)cc3C2N=CN1CCc1ccc(F)cc1` (centres undefined) was tested. Which inhibition [1] did it give?
A: 100%

Q: What about the GC50 [2] of the same compound?
A: inactive

Q: With `Nc1c(C(=O)Nc2cccc(Cl)c2)sc2nc(-c3cccs3)ccc12` as the compound, how does the inhibition [1] read?
A: 100%

Q: What about the “Decrease in calcium release (active/inactive call)” value [4] of the same compound?
A: Active

Q: What does the source list for `N#Cc1ccc(/C=C2/N=C(c3ccccc3)OC2=O)cc1`?
A: GC50 [2]: inactive; IC50 [3]: 2 µM

Q: `O=C1NN(c2ccccc2)C(=O)/C1=C/c1coc2ccc(Cl)cc2c1=O` was tested. Which inhibition [1] did it give?
A: 27%

Q: And the GC50 [2]?
A: 18 µM

Q: Which inhibition [1] does the source give for `Cc1ccc(NC(=O)c2sc3nc4c(cc3c2N)C(=O)CCC4)cc1` here?
A: 100%

Q: What about the GC50 [2] of the same compound?
A: inactive

Q: Which GC50 [2] does the source give for `O=C(NCCc1ccccc1)c1cc2cccc([N+](=O)[O-])c2[nH]1` here?
A: 15 µM

Q: What about the IC50 [3] of the same compound?
A: 1 µM
